Results pooled from the literature.
Protocols differ between the studies behind these lines. ≈ marks a conversion by molar mass, not a printed value.

| Structure (SMILES) | tested on | assay | test system | setting | measurement | value |
| --- | --- | --- | --- | --- | --- | --- |
| COc1ccc(N=Nc2c(N)nn3c(-c4ccc(Cl)cc4Cl)cc(-c4ccc(OCc5ccccc5)cc4)nc23)cc1 | Enterobacter cloacae | microbial killing | ATCC23355 | – | MBC | 250 µg/mL (≈ 420 µM) |
| COc1ccc(NC(=O)Nc2cccc(-c3cn(Cc4ccc(Br)cc4)nn3)c2)cc1 | NCI-H1299 | cell growth or viability, CCK-8 | – | 50 µM, 72 h | viability | 151% |
| O=C(Nc1ccc(Cl)cc1)Nc1ccc(-c2cn(Cc3ccc(Br)cc3)nn2)cc1 | NCI-H1299 | cell growth or viability, CCK-8 | – | 50 µM, 72 h | viability | 89.9% |
| Cc1ccc(N=Nc2c(N)nn3c(-c4ccc(C)cc4)cc(-c4ccc(OCc5ccccc5)cc4)nc23)cc1 | Enterobacter cloacae | microbial killing | ATCC23355 | – | MBC | 62.5 µg/mL (≈ 119 µM) |
| CC[C@H]1OC(=O)[C@H](C)[C@@H](O[C@H]2C[C@@](C)(OC)[C@@H](O)[C@H](C)O2)[C@H](C)[C@@H](O[C@@H]2O[C@H](C)C[C@H](N(C)C)[C@H]2O)[C@](C)(O)C[C@@H](C)CN(C)[C@H](C)[C@@H](O)[C@]1(C)O | Serratia marcescens | microbial growth | ATCC8100 | – | MIC | < 98 µg/mL |
| Cc1n[nH]c2ccc3nc(-c4ccc(C(=O)NCCN(C)C)cc4)c4c(c3c12)CCCC4 | 22Rv1 | cell growth or viability | – | 72 h | GI50 | 1.78 µM |
| COc1ccc(NC(=O)Nc2ccc(-c3cn(Cc4ccc(Cl)cc4)nn3)cc2)cc1 | NCI-H1299 | cell growth or viability, CCK-8 | – | 50 µM, 72 h | viability | 97.9% |
| Cc1n[nH]c2ccc3nc(-c4ccc(C(=O)NCCN(C)C)cc4)c4c(c3c12)CCCCC4 | 22Rv1 | cell growth or viability | – | 72 h | GI50 | 7.15 µM |
| O=C(NCc1cn(Cc2ccc(Br)cc2)nn1)Nc1ccc(Cl)cc1 | NCI-H1299 | cell growth or viability, CCK-8 | – | 50 µM, 72 h | viability | 91.5% |
| COc1ccc(NC(=O)NCc2cn(Cc3ccc(Cl)cc3)nn2)cc1 | NCI-H1299 | cell growth or viability, CCK-8 | – | 50 µM, 72 h | viability | 79.3% |
| Cc1ccc(-c2cc(-c3ccc(OCc4ccccc4)cc3)nc3c(N=Nc4ccc(F)cc4)c(N)nn23)cc1 | Enterobacter cloacae | microbial killing | ATCC23355 | – | MBC | 125 µg/mL (≈ 236 µM) |
| O=C(NCc1cn(Cc2ccc(Br)cc2)nn1)Nc1ccccc1Br | NCI-H1299 | cell growth or viability, CCK-8 | – | 50 µM, 72 h | viability | 89.2% |
| COc1ccc(N=Nc2c(N)nn3c(-c4ccco4)cc(-c4ccc(OCc5ccccc5)cc4)nc23)cc1 | Enterobacter cloacae | microbial killing | ATCC23355 | – | MBC | 62.5 µg/mL (≈ 121 µM) |
| Cc1ccc2[nH]nc(-c3nnc(Nc4ccc(Cl)cc4)s3)c2c1 | Serratia marcescens | microbial growth | ATCC8100 | – | MIC | 65.8 µg/mL (≈ 192 µM) |
| COc1ccc(NC(=O)Nc2ccc(-c3cn(Cc4ccc(Br)cc4)nn3)cc2)cc1 | NCI-H1299 | cell growth or viability, CCK-8 | – | 50 µM, 72 h | viability | 106% |
| Nc1nn2c(-c3ccco3)cc(-c3ccc(OCc4ccccc4)cc3)nc2c1N=Nc1ccc(F)cc1 | Enterobacter cloacae | microbial killing | ATCC23355 | – | MBC | 62.5 µg/mL (≈ 124 µM) |
| O=C(Nc1ccc(Cl)cc1)Nc1cccc(-c2cn(Cc3cccc(Br)c3)nn2)c1 | NCI-H1299 | cell growth or viability, CCK-8 | – | 50 µM, 72 h | viability | 94.7% |
| O=C(Nc1ccc(-c2cn(Cc3ccc(Cl)cc3)nn2)cc1)Nc1ccccc1Br | NCI-H1299 | cell growth or viability, CCK-8 | – | 50 µM, 72 h | viability | 109% |
